# Screens from PubChem BioAssay.
# This is a sample that favours compounds with a hit; in the whole collection about 9.6% have one here.
# HCT116 bCat-KO = primary screen for growth suppressors in beta-catenin knockout HCT116 cells (colon tumor, human). HCT116 beta-catenin knockout viability, CellTiter-Glo, 60 h; stronger effect = lower value. viability, % at 10 µM. 1.5% of 140,000 active;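 active = viability at or under a set limit, the compound median less 4 SD, cut at about 6% in these data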;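 note: 0% = Hyamine 1622 control at 20 µM and 100% = untreated cell control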
# Lmaj promast = Leishmania major promastigote growth inhibition, primary screen; 9% of 200,000 active; Leishmania major promastigotes, resazurin fluorescence viability; AID 1063, 2008; inhibition, % at 10 µM; in the data active = inhibition above about 50%;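 note: promastigotes grown with compound for 44 hours at 28 °C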
# PMI activator = activators of human PMI, primary screen, biochemical, fluorescence intensity, near-Km mannose 6-phosphate; 0.005% of 190,000 active; Mannose-6-phosphate isomerase (Homo sapiens), P34949; purified human PMI, coupled resazurin fluorescence, 20 min; stronger effect = higher value; 1 = vehicle control, 0 substrate-free wells; AID 1214, 2008; activation factor at 20 µM;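 active = activation factor of 2 or more at 20 µM, relative to plate controls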
# Target sequence (P34949 whole entry, looked up): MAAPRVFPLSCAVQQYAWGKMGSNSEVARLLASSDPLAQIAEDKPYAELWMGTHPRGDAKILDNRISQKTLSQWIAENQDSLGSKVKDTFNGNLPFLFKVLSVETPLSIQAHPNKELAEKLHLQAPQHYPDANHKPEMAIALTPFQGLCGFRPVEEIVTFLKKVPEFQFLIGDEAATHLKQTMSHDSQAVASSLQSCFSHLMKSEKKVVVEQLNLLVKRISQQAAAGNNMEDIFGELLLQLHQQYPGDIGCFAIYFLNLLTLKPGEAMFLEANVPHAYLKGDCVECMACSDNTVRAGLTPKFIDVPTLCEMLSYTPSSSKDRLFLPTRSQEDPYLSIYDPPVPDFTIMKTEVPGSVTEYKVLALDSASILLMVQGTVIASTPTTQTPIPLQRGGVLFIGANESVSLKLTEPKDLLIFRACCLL
# PMI act hi M6P = human PMI activators, high substrate, primary screen, biochemical, fluorescence intensity, near-saturating mannose 6-phosphate; 0.34% of 190,000 active; activation factor at 20 µM; AID 1216, 2008; coupled PMI enzyme assay, resazurin fluorescence, 20 min; stronger effect = higher value; 1 = untreated enzyme, 0 = substrate-free blank;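 active = activation factor of 2 or more at 20 µM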
#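 Technique: Diaphorase-driven resazurin-to-resorufin fluorescence, excitation 544, emission 590 nm | Assay system: Human PMI in coupled enzyme assay | Times: Enzyme reaction with compound 20 min at room temperature | Medium: HEPES-buffered pH 7.4 with magnesium and detergent | Reagent: Mannose-6-phosphate 1.0 mM (near-saturating) plus 0.22 mM NADP+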
# PTEN del growth = growth suppression of PTEN-null HCT116, primary screen, cell-based, CellTiter-Glo | 1.2% of 140,000 active | viability, % at 10 µM | AID 827, 2007 | HCT116 PTEN-null viability, 60 h; stronger effect = lower value;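 active = viability at or below a set limit, 4 SD under the median of all tested compounds, cut at about 3.7% in these data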;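 note: PTEN knockout HCT116 line with beta catenin targeted HCT116 as companion control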
# * = called active by the depositor; · = no result shown.
SMILES,HCT116 bCat-KO,Lmaj promast,PMI activator,PMI act hi M6P,PTEN del growth
O=C(c1ccc(S(=O)(=O)N2CCCCC2)cc1)N1CCN(Cc2ccc3c(c2)OCO3)CC1,77,98*,1,1,80
CCOc1cc(/C=N/N=C(/N)c2nonc2N)cc(Br)c1OCc1ccc(Cl)cc1,100,10,0.9,0.8,108
Cc1ccc(Cn2nc(C)c(NC(=O)CCCn3nc(C)c([N+](=O)[O-])c3C)c2C)cc1,95,52*,0.8,1,95
COc1ccc(C2CC(=O)c3cnc(NC(=O)c4cccc(OC)c4)nc3C2)cc1 (configuration not stated),90,14,1,0.9,87
O=C(Nc1ccc(OCC(F)(F)C(F)F)c(C(F)(F)F)c1)c1ccccc1,·,2,·,·,·
CCOC(=O)CSc1n[nH]c(NC(=O)CC)n1,·,-1,1.1,1,·
Cc1noc(C)c1COc1ccc(C(=O)Nc2ccccc2)cc1,·,-3,1.1,1,·
c1ccc2c(N3CCOCC3)nc(-c3ccncc3)nc2c1,94,92*,1,1,97
O=C(CN(Cc1ccco1)C(=O)c1ccc(Cl)cc1)Nc1ccc(Cl)c(Cl)c1,93,29,1,0.9,82
CCCN(CC1CC1)C(=O)CSc1ncnc2sccc12,·,1,1.1,1.1,·
CSCCC(NC(=O)c1ccc(Br)cc1)C(=O)O (configuration not stated),·,80*,1.2,1,·
CCOC(=O)c1ccc(NC(=S)N(CCCN2CCCCCC2)Cc2ccco2)cc1,53,100*,1,0.9,61
CCN1CCN(c2nc(N)c([N+](=O)[O-])c(Nc3ccc(C)c(C)c3)n2)CC1,83,60*,1.1,1.1,82
O=[N+]([O-])c1ccc(COc2ccc(-c3[nH]ncc3-c3ccc(Cl)cc3)c(O)c2)cc1,17,73*,1.1,1.2,17
S=C(c1ccc(N2CCOCC2)cc1)N1CCCCC1,88,81*,1,1,96
O=c1cc(CN2CCN(Cc3ccccc3)CC2)c2cc(Cl)ccc2o1,83,-2,1,1,81
COc1ccc([N+](=O)[O-])cc1NC(=O)c1ccccc1N(C)S(C)(=O)=O,·,-5,1.2,1.1,·
CC(=O)NC(c1cccc([N+](=O)[O-])c1)c1c(OC(C)=O)ccc2ccccc12 (configuration not stated),97,71*,·,·,89
CCN1CCN(C(c2cccs2)C(C)NC(=O)c2cccnc2)CC1 (configuration not stated),102,1,0.9,1,102
CCN1CCN(c2cc(C)c3cc(NC(=O)c4ccncc4)ccc3n2)CC1,77,65*,0.9,0.9,75
Cc1nc2ccccc2nc(C)c1=NOCc1ccccc1Cl,83,6,0.8,0.8,85
Clc1ccc(/C=N/Nc2nc(Cl)nc3ccccc23)cc1,88,12,0.8,0.9,80
O=C1CC(/C=C/c2ccco2)=Nc2ccccc2N1,81,-1,0.9,1,78
CNCc1ccc(OCc2ccccc2)c(OC)c1,93,80*,0.9,0.9,95
CC(=O)Nc1ccc(SCC(=O)c2cc(C)n(-c3ccccc3F)c2C)cc1,65,81*,0.8,0.9,66
SMILES,HCT116 bCat-KO,Lmaj promast,PMI activator,PMI act hi M6P,PTEN del growth
COc1cc(NC(=S)NC2CC2)c(OC)cc1Cl,94,41,1,1,99
COc1cccc(NC(=O)Cn2c(=O)n(CC3CCCO3)c(=O)c3ccccc32)c1 (configuration not stated),116,3,1,1,96
CCOCC(=O)Nc1cc(-c2cn3cccnc3n2)ccc1C,99,-2,1,1,93
Cn1cc(Br)c(C(=O)NNC(=O)c2ccc(Cl)cc2)n1,88,52*,1,1.1,66
CC1CCN(c2ccc(C(=O)NCc3ccco3)cc2[N+](=O)[O-])CC1,83,50*,1,0.9,74
O=C(Nc1cc(C(F)(F)F)ccc1F)C1CCCCC1,78,0,1,1,95
Cc1nnc(NC(=O)CSc2nnc(NC(=O)C(C)(C)C)s2)s1,·,-7,1.1,1.1,·
COc1ccc(OCC(O)CN(CCO)CC(O)Cn2ccc3ccccc32)cc1 (configuration not stated),82,-2,0.8,0.9,99
COC(=O)C1=C(C)N=c2s/c(=C3\C(=O)Nc4ccccc43)c(=O)n2C1c1ccccc1 (configuration not stated),98,26,0.9,1,94
O=C(NCCCn1ccnc1)/C(=C\c1cccs1)NC(=O)c1ccco1,87,56*,1.1,1,93
CN1CC(c2ccc(Cl)c(Cl)c2)[C@@]2(COc3ccccc3C2=O)[C@@]12C(=O)Nc1ccccc12 (some centres not stated),4.7*,81*,0.8,0.8,2.9*
COC(=O)c1ccc(COc2ccccc2/C=C(\C#N)C(=O)Nc2c(C)cc(C)cc2C)cc1,1.4*,100*,0.8,0.9,1.1*
COc1ccc(N2C(=O)c3ccccc3NC2c2cccnc2)cc1 (configuration not stated),·,59*,0.9,0.9,·
CCNC(=O)/C(C#N)=C/c1c(N(Cc2ccccc2)Cc2ccccc2)nc2ccccn2c1=O,45,56*,0.8,0.9,40
CCOc1ccc(Nc2nc(N3CCCCC3)nc(N3CCCCC3)n2)cc1,75,59*,0.9,1,78
Cc1cc(=O)n(CC(=O)Nc2cc(Cl)ccc2C)c(C(C)C)n1,·,8,1.1,1,·
CC[C@H](C)[C@H](NC(N)=O)C(=O)NCCc1ccc(Cl)cc1Cl,·,8,1,0.9,·
CCCCOc1ccc(NC(=O)C(=O)NCCCn2ccnc2)cc1,79,17,1,1.1,72
O=C(NC1=C(NC2CCS(=O)(=O)C2)C(=O)c2ccccc2C1=O)c1ccccc1 (configuration not stated),·,99*,0.9,0.7,·
O=C(CSc1ccc(Cl)cc1)Nc1ccccc1N1CCN(C(=O)c2ccccc2)CC1,66,72*,0.9,0.9,59
CCN(CC(O)COCc1ccc(Cl)cc1)C1CCCCC1 (configuration not stated),·,68*,1.2,1.1,·
CCCCNC(=O)c1onc(CCl)c1C(=O)OC,79,101*,1,1,82
COc1ccc(C(=O)Nc2cccc(N(C)S(C)(=O)=O)c2)cc1OC,88,0,0.9,0.9,102
CCc1ccccc1NC(=O)NC1CC2CCC(C1)N2Cc1cccs1 (configuration not stated),89,76*,1.1,1,96
Cn1c(=O)[nH]c(=O)c2c1nc(N1CCCCCC1)n2CCCSc1nnnn1-c1ccccc1,87,46,0.9,0.9,86
